Compound activity as filed in PubChem BioAssay.
Compounds with a hit are over-represented: about 9% of the library has one in this group of screens.
M1 antag – blocks the rat M1 muscarinic receptor response to acetylcholine; hit rate 3.4% among 64,000; AID 628; CHO-M1 cells, Fluo-4 calcium, ACh EC80 antagonist mode; active compounds read low; B-score at 10 µM; P08482;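 active = calcium fluorescence response, raw or row-and-column corrected B-score, differing from the plate sample mean either way at a set confidence level, mostly lower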
Target sequence (P08482 whole entry, looked up): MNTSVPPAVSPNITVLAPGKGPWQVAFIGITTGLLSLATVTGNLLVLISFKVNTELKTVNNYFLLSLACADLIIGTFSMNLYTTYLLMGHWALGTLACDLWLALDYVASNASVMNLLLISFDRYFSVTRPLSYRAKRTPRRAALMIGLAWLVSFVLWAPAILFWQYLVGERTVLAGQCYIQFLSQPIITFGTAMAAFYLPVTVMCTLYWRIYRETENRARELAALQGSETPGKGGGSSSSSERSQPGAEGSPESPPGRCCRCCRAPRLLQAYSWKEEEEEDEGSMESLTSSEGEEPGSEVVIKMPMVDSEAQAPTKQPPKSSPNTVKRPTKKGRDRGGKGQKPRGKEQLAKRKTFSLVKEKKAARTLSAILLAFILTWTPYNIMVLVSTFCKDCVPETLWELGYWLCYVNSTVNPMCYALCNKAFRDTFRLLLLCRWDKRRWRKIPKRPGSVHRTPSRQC
AP ELISA ortho – orthogonal test for alternative complement pathway inhibitors; Human serum alternative complement pathway, LPS-coated ELISA, C3 deposition; tested in compound mixtures; inhibition, % at 5 µM; hit rate 0.08% among 62,000; AID 1235;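 active = inhibition above 30% in each of the two pooled mixtures holding the compound, so the lower value exceeds 30%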
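Medium: diluted human serum in Mg2+-EGTA GVB++. Assay system: human serum complement alternative pathway, C3 deposition onto LPS. Also added: Plate-bound LPS. Technique: Anti-C3 ELISA, OD 450 nm. Measure: percent inhibition. Incubation: 1 h at 37 °C. Dosing: 5 µM each compound, pools of ten, 50 µM per pool.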
D1 mod – D1 dopamine receptor (human) allosteric modulation | P21728 | hit rate 5.9% among 58,000 | B-score at 10 µM | HEK293 D1, CRE-luciferase, dopamine EC30 potentiation; actives deviate in either direction;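 active = luminescence count or its row- and column-corrected plate score outside the 99.7% band of the plate's sample wells, on either side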
mHtt clearance – mutant huntingtin protein clearance. HeLa Exon1htt(103Q)mCFP, aggregate imaging; zero = plate's median compound well. inhibition, % at 1.5 µM. hit rate 0.42% among 47,000;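 active = inhibition of aggregate fluorescence above about 70%, also judged a hit by eye on the cell image, limit read from the data, passing the limit was not always enough; inconclusive = no rule stated for this call; inactive = not judged a hit on image review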;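 also: cells exposed to compound for three days before fixation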
M1 agonist – M1 muscarinic receptor agonism; AID 626; B-score at 10 µM; CHO-M1 cells, Fluo-4 calcium fluorescence, agonist mode; active compounds read high; hit rate 3% among 64,000;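 active = fluorescence rise, raw or as B-score row- and column-corrected plate score, outside the 99.7% band of its plate's samples, either direction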
M1 agonist conf – rat M1 muscarinic agonism, confirmation | shares compounds with M1 agonist | fluorescence change (max-min) at 10 µM | hit rate 19% among 1,700 | CHO-M1 cells, Fluo-4 calcium fluorescence, agonist mode; actives lie on both sides;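 active = fluorescence change differs from the solvent-only DMSO control mean at a set confidence level in both duplicate runs; inconclusive = differs from solvent-only control mean in just one of two runs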;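 also: an EC20 dose of acetylcholine follows compound addition during the same imaging run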
M4 ag counter – counter-screen for M1 agonists: activity at rat M4 receptor; hit rate 9% among 1,700; fluorescence change (max-min) at 10 µM; shares compounds with M1 agonist; CHO M4/Gqi5 cells, Fluo-4 calcium fluorescence, agonist mode; actives lie on both sides;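 active = fluorescence change differing from the plate's solvent-only control wells at 99.7% confidence in both duplicates, whether higher or lower; inconclusive = differs from solvent controls in only one of two duplicates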
Large screens that a line does not name were inactive (follow-up assays come after a bar, where shown).

Cc1ccc2[nH]c3c(c2c1)CN(C(=O)CN1CC(C)OC(C)C1)CC3 (centres undefined)	M1 agonist 8.4 (no result: AP ELISA ortho, D1 mod, mHtt clearance) | M1 agonist conf inactive | M4 ag counter inactive
CS(=O)(=O)N(CCc1ccccc1)CC(=O)NCc1ccccn1	none
Cc1cc(C)c2cc3c(ccn3C3OC[C@H](O)[C@H](O)[C@H]3O)cc2n1 (some centres undefined)	M1 agonist 36 (no result: mHtt clearance) | M1 agonist conf 201 | M4 ag counter inactive
CCCn1c(-c2cccs2)nc2ccccc21	none (no result: mHtt clearance)
CCc1ccc(S(=O)(=O)NCc2cn3c(C)csc3n2)s1	M1 agonist -3.1 | M1 agonist conf inactive | M4 ag counter inactive
CC1(C)CC(=O)c2cc(OCC(=O)NCCCN3CCN(c4ccc(F)cc4)CC3)ccc2O1	D1 mod -4.2, M1 agonist 13 (no result: mHtt clearance) | M1 agonist conf inactive | M4 ag counter inactive
N#Cc1c(N)nc2c(c1-c1ccccc1)CCCC2	none (no result: D1 mod, mHtt clearance)
CC(=O)COc1ccc2c3c(c(=O)oc2c1C)CCCCC3	none
COc1ccc(N(C(=O)c2ccc(Br)o2)C2C=CS(=O)(=O)C2)cc1 (centres undefined)	none (no result: D1 mod, mHtt clearance)
Cc1ccc(SC/C(O)=C(\C#N)c2nc3ccccc3s2)cc1	M1 agonist 3.27 | M1 agonist conf inactive | M4 ag counter inactive
COC(=O)C(C)Oc1ccc2c3c(c(=O)oc2c1)CCCCC3 (centres undefined)	none
O=C(Nc1ccc(N2CCOCC2)cc1)C1CCCN(S(=O)(=O)c2cccc(C(F)(F)F)c2)C1 (centres undefined)	none (no result: mHtt clearance)
CCN1C(=S)SC(=O)C1=C1C=C(C)OC(C)=C1	none (no result: mHtt clearance)
Cc1cc(-n2c(C)cc(C(=O)COc3ccc4ccc(=O)oc4c3)c2C)no1	M1 agonist 6.22 (no result: mHtt clearance) | M1 agonist conf inconclusive | M4 ag counter inactive
CC(=O)Nc1ccccc1OCC(=O)c1cc(C)n(Cc2cccs2)c1C	M1 agonist 3.11 (no result: D1 mod, mHtt clearance) | M1 agonist conf inactive | M4 ag counter inactive
O=C1Nc2ccc([N+](=O)[O-])cc2C1(O)N1CCCCCC1 (centres undefined)	none (no result: M1 antag, AP ELISA ortho, D1 mod, M1 agonist)
COC(=O)c1ccc(NC(=O)C2C3C=CC(O3)C2C(=O)O)cc1 (centres undefined)	none
FC(F)(F)C1=CC(c2ccc(Br)cc2)=NCCN1	none (no result: M1 antag, AP ELISA ortho, D1 mod, M1 agonist)
O=C(Nc1ccccc1NC(=O)c1c(F)c(F)c(F)c(F)c1F)c1c(F)c(F)c(F)c(F)c1F	M1 agonist 2.9 | M1 agonist conf inactive | M4 ag counter inconclusive
Cc1ccc(-c2nn3c(-c4ccco4)nnc3c3ccccc23)cc1S(=O)(=O)NCC1CCCO1 (centres undefined)	M1 agonist 5.26 | M1 agonist conf inactive | M4 ag counter inactive
CCOC(=O)N1CCN(CC(O)COc2ccccc2C(C)C)CC1 (centres undefined)	M1 agonist 13 | M1 agonist conf 65 | M4 ag counter inactive
O=C(N1CCOCC1)N1CCN(S(=O)(=O)c2ccccc2)C1	none (no result: mHtt clearance)
COc1cccc(C2C=C(c3ccc(Br)s3)Nc3ncnn32)c1OC (centres undefined)	M1 agonist 18 (no result: mHtt clearance) | M1 agonist conf 170 | M4 ag counter 156
CCOc1ccc(CC(=O)NCc2cn3c(C)csc3n2)cc1	M1 agonist 3.4 (no result: mHtt clearance) | M1 agonist conf inconclusive | M4 ag counter inconclusive
Nc1nnc(CCC2CCCCC2)s1	none (no result: AP ELISA ortho, D1 mod)
CCCCC1(O)CC(C(F)(F)F)=NN1C(=O)COc1ccccc1 (centres undefined)	none (no result: M1 antag, AP ELISA ortho, D1 mod, M1 agonist)
Clc1ccc(-n2ncc3c(NCC4CCCO4)ncnc32)cc1 (centres undefined)	D1 mod -3.6, M1 agonist 3.4 (no result: mHtt clearance) | M1 agonist conf inconclusive | M4 ag counter inactive
O=C(Nc1nc(-c2cc3ccccc3oc2=O)cs1)c1ccco1	M1 agonist 1.6 (no result: D1 mod, mHtt clearance) | M1 agonist conf inactive | M4 ag counter inactive
COc1ccccc1N1CCN(Cc2nc(N)nc(Nc3ccc(C)c(Cl)c3)n2)CC1	M1 agonist 3.34 (no result: mHtt clearance) | M1 agonist conf inconclusive | M4 ag counter inconclusive
COc1ccc(N2CCN(C(=O)c3ccc(CS(=O)(=O)c4ccc(OC)cc4)o3)CC2)cc1	mHtt clearance inconclusive
